Results as given in paper PMC12015351 (Scientific Reports, 2025).

How the values were obtained:
Calu-3 cells = test: Cell viability assay, xCelligence RTCA-DP, Calu-3; type: cell-based, human
[1] = target: 3CL Protease (SARS-CoV-2) (Severe acute respiratory syndrome coronavirus 2, UniProt P0DTD1); test: biochemical; details: read-out: inhibition of in vitro protease activity
[2] = tested on: SARS-CoV-2 replicon in Calu-3 cells; test: microbe, parasite or virus in culture; type: cell-based; details: for activity level in presence of Cnd: Calu-3, specific dose of Cnd (candesartan)
[3] = tested on: SARS-CoV-2 replicon in Caco-2 cells; type: cell-based; details: for activity level in presence of Cnd: Caco-2, specific dose of Cnd (candesartan)
[4] = tested on: SARS-CoV-2 growth in lung cells; details: cited from earlier work
SARS-CoV-2 = details: mouse models; cited from earlier work
Caco-2 cells = test: Cell viability assay, xCelligence RTCA-DP, Caco-2; type: cell-based, human; details: 50 µM
In short: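 Impedance-based real-time cell index monitoring. Seeding in e-plates: 15 × 10³ cells/well for Calu-3, 10 × 10³ for Caco-2. Plates rested 20 min at room temperature, then held at 37 °C, 5% CO2. After 24 h, medium replaced with test compound at 50, 10, 2 or 0.4 µM; 2 replicates per line. Readings every 15 min for 72 h; ~100 h curves compared with control.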

[5] = person with VITT after ChAdOx1-S vaccine; cited from earlier work
3CLpro [6] = details: read-out: IC50 on 3CLpro activity; cited from earlier work
[7] = tested on: SARS-CoV-2-induced cytopathic effects in Vero E6; details: live virus; cited from earlier work
[8] = tested on: SARS-CoV-2-induced cytopathic effects in human A549 cells (A549/ACE2); details: live virus; cited from earlier work
3CLpro [9] = details: FRET-based enzymatic assay; cited from earlier work

For `NC(=O)C(c1ccccc1)(c1ccccc1)[C@@H]1CCN(CCc2ccc3c(c2)CCO3)C1` [Drug B25, Darifenacin], the “effect on cell proliferation (cell index)” value (“effect … (cell index)” below) (Calu-3 cells; 25 µM, after a certain period) was “reduced cell proliferation” and the “effect … (cell index)” value (Calu-3 cells; 50 µM) was “reduced cell proliferation”.
In the case of `Cc1ccc(NC(=O)C2(c3ccc4c(c3)OC(F)(F)O4)CC2)nc1-c1cccc(C(=O)O)c1` [Drug B22, Lumacaftor], the inhibition at 50 µM [1] is reported as no less than 50%, the “IC50 range in words, Calu-3” value [2] is reported as “sub-micromolar range” and the “IC50 range in words, Caco-2” value [3] is reported as “sub-micromolar range”. The “activity level in presence of Cnd” value [3] was “activity at the nanomolar (nM) level”, the SARS-CoV-2 growth [4] was “inhibit SARS-CoV-2 growth” and the SARS-CoV-2 growth (SARS-CoV-2) was “inhibit SARS-CoV-2 growth”.
In the case of `COc1ccc2c(O[C@@H]3C[C@H]4C(=O)N[C@]5(C(=O)NS(=O)(=O)C6CC6)C[C@H]5/C=C\CCCCN(C)C(=O)[C@@H]4C3)cc(-c3nc(C(C)C)cs3)nc2c1C` [Drug B18, Simeprevir], the “effect … (cell index)” value (Caco-2 cells) is reported as “toxic effects”.
With `CC1=NN(c2ccc(C)c(C)c2)C(=O)/C1=N\Nc1cccc(-c2cccc(C(=O)O)c2)c1O` [Elt, Eltrombopag] the inhibition at 50 µM [1] was no less than 50%, the “activity level in presence of Cnd” value [2] was “activity at the nanomolar (nM) level” and the “activity level in presence of Cnd” value [3] was “activity at the nanomolar (nM) level”. The “effect … (cell index)” value (Calu-3 cells; 50 µM) was “reduced cell proliferation”, the “effect … (cell index)” value (Caco-2 cells) was “toxic effects” and the platelet levels [5] was “normalized”.
For `O=c1[nH]c2ccccc2n1C1CCN(CCCC(c2ccc(F)cc2)c2ccc(F)cc2)CC1` [Drug B11, Pimozide], the inhibition at 50 µM [1] was no less than 50%, the “activity level in presence of Cnd” value [2] was “activity at the nanomolar (nM) level” and the “activity level in presence of Cnd” value [3] was “activity at the nanomolar (nM) level”. For the same molecule, the “effect … (cell index)” value (Calu-3 cells; 50 µM) was “reduced cell proliferation”, the IC50 (3CLpro [6]) was 42.5 µM and the “inhibition of SARS-CoV-2-induced cytopathic effects” value [7] was “significant inhibition”. The “inhibition of SARS-CoV-2-induced cytopathic effects” value [8] was “significant inhibition”.
In the case of `CC(C)C(=O)OCC(=O)[C@@]12O[C@H](C3CCCCC3)O[C@@H]1C[C@H]1[C@@H]3CCC4=CC(=O)C=C[C@]4(C)[C@H]3[C@@H](O)C[C@@]12C` [Drug B12, Ciclesonide], the “effect … (cell index)” value (Calu-3 cells; 50 µM) is reported as “reduced cell proliferation” and the “effect … (cell index)” value (Caco-2 cells) is reported as “toxic effects”.
For `CC(C)COCC(CN(Cc1ccccc1)c1ccccc1)N1CCCC1` (stereo not shown) [bepridil], the “inhibition of SARS-CoV-2-induced cytopathic effects” value [7] is given as “significant inhibition” and the “inhibition of SARS-CoV-2-induced cytopathic effects” value [8] is given as “significant inhibition”.
For `CC1(C)O[C@@H]2C[C@H]3[C@@H]4C[C@H](F)C5=CC(=O)C=C[C@]5(C)[C@@]4(F)[C@@H](O)C[C@]3(C)[C@]2(C(=O)CO)O1` [Drug B2, Fluocinolone], the inhibition at 50 µM [1] was no less than 50%.
In the case of `CC(=O)OCC(=O)[C@@]12OC3(CCCC3)O[C@@H]1C[C@H]1[C@@H]3CCC4=CC(=O)C=C[C@]4(C)[C@@]3(F)[C@@H](O)C[C@@]12C` [Drug B5, Amcinonide], the inhibition at 50 µM [1] is reported as no less than 50%, the IC50 ([2]; Severe acute respiratory syndrome coronavirus 2, Calu-3, read-out: IC50 (µM) in Calu-3 cells) is reported as 2 to 5 µM and the “activity level in presence of Cnd” value [3] is reported as “activity at the nanomolar (nM) level”.
`CC(=O)[C@@]1(O)CC[C@H]2[C@@H]3C[C@H](C)C4=CC(=O)C=C[C@]4(C)[C@@]3(F)[C@@H](O)C[C@@]21C` [Drug B9, Fluorometholone] showed an inhibition at 50 µM [1] of no less than 50%.
With `CC1(C)O[C@@H]2C[C@H]3[C@@H]4CCC5=CC(=O)C=C[C@]5(C)[C@H]4[C@@H](O)C[C@]3(C)[C@]2(C(=O)CO)O1` [Drug B7, Desonide] the inhibition at 50 µM [1] was no less than 50%.
`C[C@@H]1CCO[C@H]2Cn3cc(C(=O)NCc4ccc(F)cc4F)c(=O)c(O)c3C(=O)N12` [Drug B23, Dolutegravir] showed an inhibition at 50 µM [1] of no less than 50%.
Molecule `Cc1c(O)cccc1C(=O)N[C@@H](CSc1ccccc1)[C@H](O)CN1C[C@H]2CCCC[C@H]2C[C@H]1C(=O)NC(C)(C)C` [Drug B21, Nelfinavir] has an inhibition at 50 µM [1] of no less than 50%.
For `CCOc1nc2cccc(C(=O)O)c2n1Cc1ccc(-c2ccccc2-c2nnn[nH]2)cc1` [Cnd, Candesartan], the inhibition at 50 µM [1] was no less than 50%, the “IC50 range in words, Calu-3” value [2] was “sub-micromolar range” and the “IC50 range in words, Caco-2” value [3] was “sub-micromolar range”. For the same molecule, the “inhibitory activity on 3CLpro” value (3CLpro [9]) was “did not confirm”.
For `CC(C)(C)c1cc(C(C)(C)C)c(NC(=O)c2c[nH]c3ccccc3c2=O)cc1O` [ivacaftor], the SARS-CoV-2 growth [4] is given as “inhibit SARS-CoV-2 growth” and the SARS-CoV-2 growth (SARS-CoV-2) is given as “inhibit SARS-CoV-2 growth”.
